Results as given in ChEMBL document CHEMBL1143781, “Synthesis, in vitro antibacterial and antifungal evaluations of 2-amino-4-(1-naphthyl)-6-arylpyrimidines” (2007).
Values after ≈ are worked out from the molar mass of the structure shown.

Columns and labels:
Type in all cases: functional
Staphylococcus aureus = test: Antibacterial activity against Staphylococcus aureus after 24 hrs by micro-broth dilution technique
Procedure, shortened: (§1)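 Mueller-Hinton broth microdilution. Test compounds were serially diluted two-fold in DMSO. The inoculum was grown in broth overnight at 37 °C, then diluted to a final 10⁵ cfu/ml in the tray. Trays were covered and incubated at 37 °C for about 24 h. MIC was the lowest concentration inhibiting visible growth.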

Pseudomonas aeruginosa = test: Antibacterial activity against Pseudomonas aeruginosa after 24 hrs by micro-broth dilution technique; procedure, shortened: as §1
Trichophyton tonsurans = test: Antifungal activity against Trichophyton tonsurans after 7 days; settings: 168 h
Procedure, shortened: (§2)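 Fungal strains were taken from Sabouraud medium into nutrient broth and grown 3–5 days at 25 °C. They were vortexed 4–5 min with sterile beads, and the suspensions were adjusted to absorbance 0.5 at 500 nm. Eight serial dilutions were made in microplates, and all wells except the positive control received standardized inoculum. MIC was the lowest concentration giving no visible growth.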

Escherichia coli = test: Antibacterial activity against Escherichia coli after 24 hrs by micro-broth dilution technique; procedure, shortened: as §1
Klebsiella pneumoniae = test: Antibacterial activity against Klebsiella pneumoniae after 24 hrs by micro-broth dilution technique; procedure, shortened: as §1
Microsporum = test: Antifungal activity against Microsporum gypseum after 7 days; settings: 168 h; procedure, shortened: as §2

Compound | MIC (Staphylococcus aureus) | MIC (Pseudomonas aeruginosa) | MIC (Trichophyton tonsurans) | MIC (Escherichia coli) | MIC (Klebsiella pneumoniae) | MIC (Microsporum)
Nc1nc(-c2ccc(Cl)cc2)cc(-c2cccc3ccccc23)n1 | 12.3 µg/mL (≈ 37.1 µM) | 21.9 µg/mL (≈ 66 µM) | 2.8 µg/mL (≈ 8.44 µM) | 13.5 µg/mL (≈ 40.7 µM) | 19.8 µg/mL (≈ 59.7 µM) | 5.55 µg/mL (≈ 16.7 µM)
Nc1nc(-c2ccc(F)cc2)cc(-c2cccc3ccccc23)n1 | 7.3 µg/mL (≈ 23.1 µM) | 5.45 µg/mL (≈ 17.3 µM) | 2.2 µg/mL (≈ 6.98 µM) | 8.1 µg/mL (≈ 25.7 µM) | 2.55 µg/mL (≈ 8.09 µM) | 5.9 µg/mL (≈ 18.7 µM)
Nc1nc(-c2ccccc2Cl)cc(-c2cccc3ccccc23)n1 | 40 µg/mL (≈ 121 µM) | 6.4 µg/mL (≈ 19.3 µM) | 25 µg/mL (≈ 75.3 µM) | > 60 µg/mL | 5.38 µg/mL (≈ 16.2 µM) | 25 µg/mL (≈ 75.3 µM)
CC1(C)S[C@@H]2[C@H](NC(=O)[C@H](N)c3ccccc3)C(=O)N2[C@H]1C(=O)O [AMPICILLIN] | 1 µg/mL (≈ 2.86 µM) | 1.8 µg/mL (≈ 5.15 µM) | – | 1.65 µg/mL (≈ 4.72 µM) | 1.8 µg/mL (≈ 5.15 µM) | –
Nc1nc(-c2cccc([N+](=O)[O-])c2)cc(-c2cccc3ccccc23)n1 | 29.1 µg/mL (≈ 85 µM) | 18.2 µg/mL (≈ 53.2 µM) | 25 µg/mL (≈ 73 µM) | 19.5 µg/mL (≈ 57 µM) | 14.3 µg/mL (≈ 41.7 µM) | 25 µg/mL (≈ 73 µM)
Nc1nc(-c2ccccc2)cc(-c2cccc3ccccc23)n1 | > 60 µg/mL | 6.59 µg/mL (≈ 22.2 µM) | 25 µg/mL (≈ 84.1 µM) | 42 µg/mL (≈ 141 µM) | 5.5 µg/mL (≈ 18.5 µM) | 25 µg/mL (≈ 84.1 µM)
Nc1nc(-c2cccc(Cl)c2)cc(-c2cccc3ccccc23)n1 | 39 µg/mL (≈ 118 µM) | 7.42 µg/mL (≈ 22.4 µM) | 25 µg/mL (≈ 75.3 µM) | 41 µg/mL (≈ 124 µM) | 6.38 µg/mL (≈ 19.2 µM) | 25 µg/mL (≈ 75.3 µM)
Nc1nc(-c2ccc([N+](=O)[O-])cc2)cc(-c2cccc3ccccc23)n1 | 25.6 µg/mL (≈ 74.9 µM) | 11.9 µg/mL (≈ 34.8 µM) | 25 µg/mL (≈ 73 µM) | 16.6 µg/mL (≈ 48.6 µM) | 15.3 µg/mL (≈ 44.8 µM) | 25 µg/mL (≈ 73 µM)
COc1ccccc1-c1cc(-c2cccc3ccccc23)nc(N)n1 | > 60 µg/mL | 9.18 µg/mL (≈ 28 µM) | 25 µg/mL (≈ 76.4 µM) | 36 µg/mL (≈ 110 µM) | 8.22 µg/mL (≈ 25.1 µM) | 25 µg/mL (≈ 76.4 µM)
COc1ccc(-c2cc(-c3cccc4ccccc34)nc(N)n2)cc1 | > 60 µg/mL | 10.2 µg/mL (≈ 31.2 µM) | 25 µg/mL (≈ 76.4 µM) | > 60 µg/mL | 9.31 µg/mL (≈ 28.4 µM) | 25 µg/mL (≈ 76.4 µM)
Clc1ccc(COC(Cn2ccnc2)c2ccc(Cl)cc2Cl)c(Cl)c1 (stereo not given) [MICONAZOLE] | – | – | 0.2 µg/mL (≈ 0.481 µM) | – | – | 0.2 µg/mL (≈ 0.481 µM)
